Test results: ChEMBL document CHEMBL1133172, “Discovery of orally active nonpeptide vitronectin receptor antagonists based on a 2-benzazepine Gly-Asp mimetic” (J Med Chem, 2000)

What was measured:
[1] = Oral bioavailability in rat; type: ADME, organism-based; details: in vivo
Outline: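 Rat iv and po dosing; plasma concentration–time data from two to three animals; oral bioavailability calculated from dose-normalized iv and po AUC values.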

[2] = Half life period in rat; type: ADME, organism-based; details: in vivo
Outline: (§1)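 Rats; plasma concentration–time data of test compound from two to three separate animals, analysed noncompartmentally for half-life and clearance.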

[3] = Plasma clearance in rat; type: ADME, organism-based; outline: as §1
Integrin alpha-V/beta-3 [4] = target: T1, Integrin alpha-V/beta-3 (Homo sapiens, UniProt P05106+P06756); experiment: HEK cell adhesion mediated by alpha v beta 3 integrin; type: functional, cell-based, HEK293
Outline: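 HEK 293 cells transfected with human αvβ3; inhibition of their adhesion to purified human vitronectin measured. IC50 as the mean of two experiments run in triplicate, with an internal standard.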

Integrin alpha-V/beta-3 [5] = target: T1, Integrin alpha-V/beta-3; experiment: Binding affinity for Vitronectin receptor (alpha V beta 3); type: protein-complex assay
Outline: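 Competition binding to human αvβ3 with displacement of 3H-SK&F 107260; Ki from the mean of two to three separate experiments.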

[6] = target: Integrin alpha-IIb/beta-3 (Homo sapiens, UniProt P05106+P08514); experiment: Binding affinity for alpha IIb beta-3 integrin; type: protein-complex assay
Outline: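 Human αIIbβ3 competition binding, 3H-SK&F 107260 as the displaced radioligand; Ki averaged over two to three separate experiments.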

T1 sequence (P05106 27-788 limits assumed): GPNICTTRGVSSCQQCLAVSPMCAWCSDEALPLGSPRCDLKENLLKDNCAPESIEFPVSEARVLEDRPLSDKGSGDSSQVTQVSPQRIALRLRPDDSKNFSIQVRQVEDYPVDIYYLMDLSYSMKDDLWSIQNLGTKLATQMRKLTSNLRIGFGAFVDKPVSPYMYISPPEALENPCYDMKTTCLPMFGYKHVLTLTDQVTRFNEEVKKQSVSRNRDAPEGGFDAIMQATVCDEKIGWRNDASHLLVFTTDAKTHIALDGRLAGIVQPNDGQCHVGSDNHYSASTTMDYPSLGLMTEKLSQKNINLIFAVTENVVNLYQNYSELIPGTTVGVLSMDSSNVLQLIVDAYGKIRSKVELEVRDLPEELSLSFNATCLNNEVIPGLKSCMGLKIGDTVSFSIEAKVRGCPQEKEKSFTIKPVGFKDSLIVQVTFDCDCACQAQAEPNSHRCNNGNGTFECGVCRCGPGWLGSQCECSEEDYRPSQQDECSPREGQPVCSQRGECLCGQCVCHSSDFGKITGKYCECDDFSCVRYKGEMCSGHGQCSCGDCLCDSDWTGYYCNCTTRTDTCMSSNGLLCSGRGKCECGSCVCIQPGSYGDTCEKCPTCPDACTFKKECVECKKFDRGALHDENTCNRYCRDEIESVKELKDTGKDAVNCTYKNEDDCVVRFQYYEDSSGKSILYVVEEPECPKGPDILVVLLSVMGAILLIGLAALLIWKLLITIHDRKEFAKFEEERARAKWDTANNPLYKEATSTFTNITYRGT
T1 sequence (P06756 31-889 limits assumed): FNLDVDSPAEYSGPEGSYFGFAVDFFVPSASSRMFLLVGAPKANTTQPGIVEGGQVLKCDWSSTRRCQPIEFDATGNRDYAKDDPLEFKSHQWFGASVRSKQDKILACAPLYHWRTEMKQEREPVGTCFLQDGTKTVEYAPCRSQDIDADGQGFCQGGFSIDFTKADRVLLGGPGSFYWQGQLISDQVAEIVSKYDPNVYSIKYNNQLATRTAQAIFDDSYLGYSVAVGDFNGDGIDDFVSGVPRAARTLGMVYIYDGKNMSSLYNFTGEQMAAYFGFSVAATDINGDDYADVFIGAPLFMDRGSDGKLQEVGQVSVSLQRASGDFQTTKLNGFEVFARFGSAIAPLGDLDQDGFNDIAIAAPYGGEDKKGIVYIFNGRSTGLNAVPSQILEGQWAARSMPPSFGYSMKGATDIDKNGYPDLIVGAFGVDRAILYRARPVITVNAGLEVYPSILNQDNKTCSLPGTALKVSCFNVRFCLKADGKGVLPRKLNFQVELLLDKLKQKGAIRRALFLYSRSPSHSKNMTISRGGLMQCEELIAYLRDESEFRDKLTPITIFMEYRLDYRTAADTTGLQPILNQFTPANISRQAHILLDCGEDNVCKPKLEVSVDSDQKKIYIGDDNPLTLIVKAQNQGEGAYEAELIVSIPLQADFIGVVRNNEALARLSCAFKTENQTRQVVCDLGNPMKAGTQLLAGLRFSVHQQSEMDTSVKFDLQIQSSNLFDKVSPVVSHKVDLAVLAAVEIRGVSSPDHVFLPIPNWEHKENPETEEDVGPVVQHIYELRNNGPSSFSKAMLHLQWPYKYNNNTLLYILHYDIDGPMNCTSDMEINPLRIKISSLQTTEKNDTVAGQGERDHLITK
T1 sequence (P06756 891-1048 limits assumed): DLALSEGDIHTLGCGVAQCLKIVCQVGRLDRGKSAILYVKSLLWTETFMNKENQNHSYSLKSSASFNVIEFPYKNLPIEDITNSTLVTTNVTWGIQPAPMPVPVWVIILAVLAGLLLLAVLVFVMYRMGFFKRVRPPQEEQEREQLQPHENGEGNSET
Sequence of Integrin alpha-IIb/beta-3 (P05106 27-788 limits assumed): as the sequence (P05106 27-788 limits assumed) above
Sequence of Integrin alpha-IIb/beta-3 (P08514 32-887 limits assumed): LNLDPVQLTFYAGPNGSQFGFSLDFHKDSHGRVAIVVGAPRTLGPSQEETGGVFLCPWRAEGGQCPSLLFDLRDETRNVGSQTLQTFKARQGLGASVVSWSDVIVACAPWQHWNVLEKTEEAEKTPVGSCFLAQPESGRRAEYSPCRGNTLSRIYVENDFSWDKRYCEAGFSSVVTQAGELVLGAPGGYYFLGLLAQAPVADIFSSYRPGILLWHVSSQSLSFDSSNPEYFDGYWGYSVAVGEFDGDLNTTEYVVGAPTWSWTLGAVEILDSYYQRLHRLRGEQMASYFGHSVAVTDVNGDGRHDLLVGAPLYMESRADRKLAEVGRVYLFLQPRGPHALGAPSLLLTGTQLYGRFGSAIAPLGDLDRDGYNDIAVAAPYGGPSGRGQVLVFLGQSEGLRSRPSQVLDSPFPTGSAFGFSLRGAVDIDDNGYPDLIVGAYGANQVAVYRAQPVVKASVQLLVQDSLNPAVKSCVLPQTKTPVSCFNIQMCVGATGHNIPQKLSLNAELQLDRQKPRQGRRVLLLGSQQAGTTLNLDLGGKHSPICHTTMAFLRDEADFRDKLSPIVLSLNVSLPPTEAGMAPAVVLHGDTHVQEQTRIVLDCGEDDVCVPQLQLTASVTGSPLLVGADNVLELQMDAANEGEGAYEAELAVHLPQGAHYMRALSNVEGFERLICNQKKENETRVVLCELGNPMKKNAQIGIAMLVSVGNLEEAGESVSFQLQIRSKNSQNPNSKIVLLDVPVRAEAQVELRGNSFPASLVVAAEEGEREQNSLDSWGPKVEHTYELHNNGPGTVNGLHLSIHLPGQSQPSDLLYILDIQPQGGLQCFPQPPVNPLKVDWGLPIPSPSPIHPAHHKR
Sequence of Integrin alpha-IIb/beta-3 (P08514 891-1039 limits assumed): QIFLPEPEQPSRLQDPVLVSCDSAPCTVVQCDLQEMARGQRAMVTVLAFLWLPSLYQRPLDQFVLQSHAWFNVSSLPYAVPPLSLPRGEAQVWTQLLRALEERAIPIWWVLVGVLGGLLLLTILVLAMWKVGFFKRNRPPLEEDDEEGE

bioavailability [1] [%]	half-life [2] [min]	clearance [3] [mL/min/kg]	IC50 (Integrin alpha-V/beta-3 [4]) [nM]	Ki (Integrin alpha-V/beta-3 [5]) [nM]	Ki [6] [nM]	Structure (SMILES)
19	25	63	53	1.3	9000	O=C(O)CC1Cc2ccc(OCCCNc3ccccn3)cc2CN(CC(F)(F)F)C1=O (stereo unspecified)
	192	4				O=C(O)C[C@@H]1Cc2ccc(OCCCNc3ccccn3)cc2Cc2ccccc21
34	360	16	12	0.9	3300	O=C(O)C[C@@H]1Cc2ccc(OCCCNc3ccccn3)cc2CN(CC(F)(F)F)C1=O
72	53	25	3	1.2	3800	CNc1cccc(CCOc2ccc3c(c2)CN(CC(F)(F)F)C(=O)[C@H](CC(=O)O)C3)n1
4	19	60	390	20		O=C(O)C[C@H]1Cc2ccc(OCCCNc3ccccn3)cc2CN(CC(F)(F)F)C1=O
9	16	50	75	1.9	30000	CN1Cc2cc(OCCCNc3ccccn3)ccc2CC(CC(=O)O)C1=O (stereo unspecified)
